Consider five molecules from article PMC5570473 (Nature chemical biology, 2017).

Each structure is given as a SMILES string. Where two headings read alike, the source gives them in different places. Peptide text beside a SMILES is read from it. * marks the point of attachment. Cbz = O=C(OCc1ccccc1)*

Data set [1] deals with Rpn11 (Homo sapiens, UniProt O00487). Put plainly: In vitro Rpn11 activity assay. Type of data set: biochemical. The settings on record: for effect of Zn(cyclen)^2+ on IC50 for Rpn11: 100 μM Zn(cyclen)^2+ present.
Data set [2] concerns A549 cells. Put plainly: Aggresome formation and clearance assay. The settings on record: for aggresome formation (ubiquitin, HDAC6, p62/SQSTM1 staining): 15 hours. The class given is cell-based, human. The method in brief:
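A549 cells were loaded with 5 μM MG132 for 15 h, washed free of it, then held ± a range of test compound concentrations for 24 h. They were fixed in 4% paraformaldehyde, permeabilised with 0.2% Triton X-100, blocked in 5% FBS/0.1% Triton X-100, immunostained for ubiquitin, HDAC6 or p62/SQSTM1, and imaged.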

Data set [3] relates to Hela cells stably expressing Ub^G76V-GFP. Put plainly: Ub^G76V-GFP accumulation assay. The class given is cell-based. The settings on record: for accumulation of Ub^G76V-GFP: 5 μM, 4 hours.
Data set [4] has as its system WT or nfe2l1^−/− MEF cells. Put plainly: Cell growth inhibition in WT versus Nrf1 knockout MEF cells. The class given is cell-based. The settings on record: 72 hours.
The test system of data set [5] is angiomotin K481 ubiquitination in 293T cells. Put plainly: Quantitative ubiquitination site profiling. The class given is cell-based, human. The settings on record: 8 hours, 10 μM capzimin or 1 μM BTZ. Summed up:
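SILAC-labelled HEK293T cells were grown in Arg/Lys-free DMEM with 10% dialysed FBS, 1 mM pyruvate and 10 mg/L proline. At 80–90% confluence they were treated 8 h with 10 μM test compound (n=3), 1 μM bortezomib (n=4) or DMSO. Cells were trypsinised and pooled from three plates per treatment. Lysates were trypsin-digested with NEM alkylation, K-ε-GlyGly peptides enriched by antibody, and analysed by LC-MS.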

The test system of data set [6] is angiomotin in 293T cells. Kind of data set: Pulldown of polyubiquitylated protein. Type of data set: cell-based. The settings on record: 8 hours. The method in brief: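 293T cells were treated 8 h with test compound, bortezomib or DMSO. Lysis was in 40 mM Tris-HCl pH 7.6, 5 mM NEM, 0.1% NP-40, followed by binding to TUBE2 agarose for 2 h at 4°C. Beads were washed three times in the same buffer with 150 mM NaCl, then eluted in SDS buffer. Eluates were immunoblotted for ubiquitin and angiomotin.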

Data set [7] has as its system K562 cell line (leukemia). Put plainly: NCI 60 panel, K562 cell line. Type of data set: cell-based. The settings on record: Homo sapiens, K562, read-out: GI50 K562.
Data set [8] has as its system MCF7 (breast cancer). Kind of data set: NCI 60 panel, MCF7. The class given is cell-based. The settings on record: Homo sapiens, MCF7, read-out: GI50 MCF7.
Data set [9] concerns HCT116 cells. Put plainly: Immunoblot of UPS substrates, UPR and apoptosis markers. The class given is cell-based. Summed up: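 HCT116 cells were treated 6 h with 2 or 10 μM test compound, alongside 1 μM bortezomib, 10 μM CB5083 or 2 μg/ml tunicamycin. Lysates were immunoblotted for ubiquitin, p53, Hif1α, PERK, BiP, XBP1s, CHOP and GAPDH. For apoptosis, HCT116 cells were treated 24 h and blotted for PARP1, caspase3, pH2AX and GAPDH.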
In general terms: A western blot detects proteins with antibodies after separation by electrophoresis.

Data set [10] deals with HDAC6. Put plainly: HDAC 6 activity assay. The class given is biochemical.
Data set [11] deals with NCI panel of 60 cancer cell lines. Kind of data set: NCI panel of 60 cancer cell lines. Type of data set: cell-based. The settings on record: Homo sapiens, read-out: median GI50 NCI 60 panel.
The target of data set [12] is AMSH (Homo sapiens, UniProt O95630). Kind of data set: In vitro AMSH activity assay. Type of data set: biochemical.
Data set [13] deals with NCI-H460 (non-small cell lung cancer). Put plainly: NCI 60 panel, NCI-H460. The class given is cell-based. The settings on record: Homo sapiens, NCI-H460, read-out: GI50 NCI-H460.
Data set [14] has as its system MMP2. Kind of data set: MMP activity assay. The class given is biochemical, human.
The test system of data set [15] is MMP12. Kind of data set: MMP activity assay. The class given is biochemical, human.
Data set [16] addresses 26S proteasome (Saccharomyces cerevisiae, UniProt P43588). Type of data set: biochemical, yeast. The settings on record: 20 μM, purified proteasomes. Summed up:
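Alexa488-labelled Rpn10-I27V13Pext (100 nM) was incubated with 10 nM purified yeast 26S proteasome at 30°C, ± 20 μM test compound. Aliquots were taken at 0, 30, 60, 90 and 120 min into SDS sample buffer and resolved by SDS-PAGE. Intact substrate was quantified by fluorescence gel imaging (488/520 nm).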

Data set [17] has as its system WT or bortezomib-resistant RPE1 cells. Put plainly: Cell growth inhibition in WT and bortezomib-resistant RPE1 cells. The class given is cell-based. The settings on record: 72 hours. The method in brief: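 WT and bortezomib-resistant RPE1 cells received a concentration series of test compound for 72 h before CellTiter-Glo addition. Luminescence was normalised to DMSO control and fitted to a dose-response equation for GI50. Data are n=3 wells, from one representative of 3 independent experiments.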

The subject of data set [18] is carbonic anhydrase II. Kind of data set: hCAII activity assay. Type of data set: biochemical, human.
Data set [19] has as its target BRCC36 (Homo sapiens, UniProt P46736). Put plainly: In vitro BRCC36 activity assay. The class given is biochemical. The method in brief: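 BRISC complex (BRCC36, KIAA0157, BRCC45, MERIT40) was co-expressed in insect cells and purified to >95% by affinity and size exclusion. 1 nM BRISC was reacted with 80 nM DiUbK63-TAMRA, monitoring TAMRA fluorescence (ex 540/em 590 nm). Data were normalised to DMSO and fitted for IC50. With substrate far below KM, IC50 approximates Ki.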

Data set [20] relates to SR cell line (leukemia). Kind of data set: NCI 60 panel, SR cell line. The settings on record: Homo sapiens, read-out: GI50 SR. The class given is cell-based.
For data set [21], the target named is glyoxalase I (GLO1) (Homo sapiens, UniProt Q04760). Put plainly: Human Glyoxalase 1 assay. Type of data set: biochemical. The method in brief: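 Recombinant human GLO1 (40 ng) was preincubated 15–20 min with inhibitor in 100 mM sodium phosphate, pH 7.0. Substrate was then added, formed by letting glutathione and methylglyoxal stand 20 min in buffer (≤5% DMSO final). A240 was read every minute for 8 min. Rates were compared with no-inhibitor controls after subtracting no-enzyme background.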

The subject of data set [22] is HCT116 cells. Kind of data set: Cell growth inhibition, CellTiter-Glo, 72 hours. Type of data set: cell-based. The settings on record: Homo sapiens, HCT-116, 72 h. The method in brief:
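HCT116 cells were exposed to a test-compound concentration series for 72 h in normal or low-serum medium, then mixed with CellTiter-Glo. Luminescence was normalised to DMSO and a dose-response fit gave GI50. Data are n=3 wells, one representative of 3 independent experiments.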

The target of data set [23] is Rpn11•Rpn8 heterodimer (Saccharomyces cerevisiae, UniProt P43588). Kind of data set: Rpn11•Rpn8 di-Ub cleavage assay. Type of data set: biochemical. The settings on record: 40 μM, 20 μM or 10 μM. The method in brief:
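Purified Rpn11•Rpn8 dimer (5 μM) was incubated at 30°C with K48-linked di-ubiquitin and varying test compound concentrations. The buffer was 40 mM HEPES pH 7.5, 100 mM NaCl, 100 mM KCl, 5% glycerol.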

The test system of data set [24] is HEK293T cells. Kind of data set: Cellular imaging with optical zinc sensor. The class given is cell-based. The settings on record: 10 μM. Summed up:
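HEK293T cells were transfected with a FRET zinc sensor and imaged 24–48 h later at 37°C/5% CO2 in phosphate-free HEPES-buffered HBSS, pH 7.4, with frames every minute. After 5 min resting FRET, 10 μM test compound or 0.5% DMSO was added (n=11 cells each). Calibration used 50 μM TPA, then 0.75 μM pyrithione plus 12 μM buffered zinc. Background-corrected FRET/CFP ratios were normalised to resting; error bars SEM.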

For data set [25] the following is noted: mice ref 49; cited from earlier work.

The term GI50 denotes the concentration at which growth is held to half of that of the control. A word on the IC50: it is the midpoint of a concentration-inhibition curve. Read a low IC50 as greater potency in that assay. In general, inhibition refers to the change of the read-out against control, counted positive when it falls.

Chain of Rpn11•Rpn8 heterodimer (P43588 2-239 limits assumed): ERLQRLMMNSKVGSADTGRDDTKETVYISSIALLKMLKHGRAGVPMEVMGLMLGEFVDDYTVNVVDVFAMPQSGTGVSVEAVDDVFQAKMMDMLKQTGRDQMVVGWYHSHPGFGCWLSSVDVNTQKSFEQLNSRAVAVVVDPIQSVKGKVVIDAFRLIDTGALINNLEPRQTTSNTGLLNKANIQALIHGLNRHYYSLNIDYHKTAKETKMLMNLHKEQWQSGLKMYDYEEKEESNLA
Chain of Rpn11•Rpn8 heterodimer (Q08723 1-179 partner limits assumed): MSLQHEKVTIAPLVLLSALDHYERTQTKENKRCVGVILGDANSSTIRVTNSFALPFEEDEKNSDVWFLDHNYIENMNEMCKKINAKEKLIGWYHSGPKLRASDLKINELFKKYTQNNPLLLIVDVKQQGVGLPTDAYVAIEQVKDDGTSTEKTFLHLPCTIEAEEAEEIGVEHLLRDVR
Chain of glyoxalase I (GLO1) (Q04760 2-184 limits assumed): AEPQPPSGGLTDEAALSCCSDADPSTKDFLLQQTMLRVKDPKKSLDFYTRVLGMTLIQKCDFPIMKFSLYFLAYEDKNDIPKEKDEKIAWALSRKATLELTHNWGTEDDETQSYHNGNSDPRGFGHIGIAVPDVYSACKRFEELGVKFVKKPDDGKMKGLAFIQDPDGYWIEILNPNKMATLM
Chain of AMSH (O95630 whole entry): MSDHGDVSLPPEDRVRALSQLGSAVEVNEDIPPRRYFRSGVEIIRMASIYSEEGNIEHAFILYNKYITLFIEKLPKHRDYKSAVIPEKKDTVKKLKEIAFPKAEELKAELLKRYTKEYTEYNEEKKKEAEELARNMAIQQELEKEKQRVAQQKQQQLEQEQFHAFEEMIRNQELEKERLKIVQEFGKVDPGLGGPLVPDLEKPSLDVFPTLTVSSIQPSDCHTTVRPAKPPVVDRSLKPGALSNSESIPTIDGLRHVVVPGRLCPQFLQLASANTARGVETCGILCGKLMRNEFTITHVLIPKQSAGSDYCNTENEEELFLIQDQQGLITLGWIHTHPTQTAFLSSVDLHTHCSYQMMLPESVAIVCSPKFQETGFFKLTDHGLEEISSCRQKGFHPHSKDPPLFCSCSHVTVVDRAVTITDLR

Regarding `O=C(Sc1cccc2cccnc12)c1ccccc1Br` [H18, S-(Quinolin-8-yl) 2-bromobenzothioate], the “effect of Zn(cyclen)^2+ on IC50 for Rpn11” value in [1] is given as “shifted the IC50 of both compounds to a higher value”.
`CC(C)C[C@@H](C=O)NC(=O)[C@H](CC(C)C)NC(=O)[C@H](CC(C)C)NC(=O)OCc1ccccc1` [MG132, reference compound] (Cbz-Leu-Leu-Leu-aldehyde): the “aggresome formation (ubiquitin, HDAC6, p62/SQSTM1 staining)” value in data set [2] was “punctate staining characteristic of aggresomes”. Besides, the “accumulation of Ub^G76V-GFP” value in [3] was “strong accumulation”.
As to `CC(C)C[C@H](NC(=O)[C@H](Cc1ccccc1)NC(=O)c1cnccn1)B(O)O` [bortezomib, reference compound], the “sensitivity of Nrf1^−/− cell line compared to WT MEF” value in [4] is reported as “more sensitive”. Further, the “up-regulation of angiomotin ubiquitination at K481” value in data set [5] stood at 2.4 fold.
For `O=C(NCCc1nccs1)c1cnc2c(SSc3cccc4cc(C(=O)NCCc5nccs5)cnc34)cccc2c1` [capzimin], the “accumulation of high molecular weight species of angiomotin” value in [6] is recorded as “strong accumulation”. For the same molecule, in [4], the “sensitivity of Nrf1^−/− cell line compared to WT MEF” value is reported as “more sensitive”. The GI50 in data set [7] is 1 µM; in data set [8] it was 1 µM; in data set [11], 3.3 µM; in data set [13], 0.7 µM; in [20], 0.67 µM; in data set [22] (read-out: GI50 HCT116) it was approximately 2 µM. For the same molecule, the GI50 in [22] (read-out: GI50 HCT116 low serum) stood at 0.6 µM. In addition, the “mode of inhibition of Rpn11 / 26S proteasome” value in data set [1] is listed as “uncompetitive inhibitor”. Also, the “effect on Nedd8-conjugated Cul1 (cellular Csn5)” value in [9] is recorded as “little effect”. In addition, the “accumulation of ubiquitin conjugates and proteasome substrates p53, Hif1α, Nrf2” value in [9] (2 or 10 μM, 6 hours) is on record as “caused accumulation”. The “apoptosis (processed caspase 3, cleaved PARP)” value in data set [9] (24 hours) is reported as “induced apoptosis”. For the same molecule, in data set [9] (HCT116 and 293T cells), the “unfolded protein response (phosphorylated PERK, XBP1s, CHOP)” value is given as “provoked a UPR response”. For the same molecule, the “aggresome formation (ubiquitin, HDAC6, p62/SQSTM1 staining)” value in [2] is given as “punctate staining characteristic of aggresomes”. In addition, the “up-regulation of angiomotin ubiquitination at K481” value in [5] was ~ 16 fold. Further, the “preference for inhibiting Rpn11 compared to HDAC6” value in data set [10] was more than 2 log. Also, in data set [12], the “mode of inhibition of AMSH” value is “competitive inhibitor”. The “preference for inhibiting Rpn11 compared to MMP2” value in [14] is more than 2 log. Also, the “preference for inhibiting Rpn11 compared to MMP12” value in data set [15] is more than 2 log. The “influence on degradation of ubiquitin-independent substrate Rpn10-127^V13Pext” value in [16] is on record as “no influence”. Besides, in data set [17], the “GI50 against WT versus bortezomib-resistant retinal pigment epithelial cells” value was “same GI50”. In addition, the “preference for inhibiting Rpn11 compared to carbonic anhydrase II” value in data set [18] is more than 2 log. In [19], the “mode of inhibition of BRCC36” value is given as “competitive inhibitor”. This molecule also returned a half-maximal inhibitory concentration (IC50) in data set [21] of 43 µM. Besides, the “inhibition of purified Rpn11•Rpn8 (K48 di-ubiquitin cleavage)” value in data set [23] is listed as “acted directly on Rpn11•Rpn8”. In addition, the “accumulation of Ub^G76V-GFP” value in [3] was “strong accumulation”. Further, the “reversibility of inhibitory effect” value in [3] (after washout) was “reversible after washout”. The “reduction in total cellular zinc” value in data set [24] was not above 5%.
For `Sc1cccc2cccnc12` [8TQ, quinoline-8-thiol], in data set [25], the oral bioavailability entry was “orally bioavailable” and the tolerability entry was “tolerated”. Further, in [1], the “mode of inhibition of Rpn11 / 26S proteasome” value is “uncompetitive inhibition” and the “effect of Zn(cyclen)^2+ on IC50 for Rpn11” value is recorded as “shifted the IC50 of both compounds to a higher value”. In addition, the “discrimination between Rpn11, BRCC36 and AMSH” value in data set [1] (details will be published elsewhere) was “did not distinguish between Rpn11, BRCC36, and AMSH”. The inhibition at 200 µM in data set [1] (read-out: inhibition of Rpn11 activity in MBP library screen) is more than 50%. Further, the “clearance of MG132-induced aggresomes after MG132 removal and compound addition” value in [2] is on record as “not cleared”. Besides, in data set [23], the “inhibition of purified Rpn11•Rpn8 (K48 di-ubiquitin cleavage)” value is given as “inhibited purified Rpn11•Rpn8 heterodimer”.
